In paper PMC3889329 (Diabetes Therapy, 2013):

Assays:
[1] = test system: patients with type 2 diabetes mellitus; test: Derived creatinine clearance; assay type: in vivo, human
Outline: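 Derived creatinine clearance was calculated from urinary creatinine concentration and volume in timed urine fractions, together with plasma creatinine. It is expressed as […] and given as change from baseline. Dosing was oral, once daily with 240 mL water: a single dose on day 1, then daily on days 3–9.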

[2] = test system: patients with type 2 diabetes mellitus; test: Oral glucose tolerance test, glucose AUEC1-5; assay type: in vivo, human; settings: for Glucose AUEC1–5, change from baseline to day 9: baseline day −1
Outline: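 For the OGTT, 75 g glucose solution was given after an overnight fast on days −1, 1 and 9, with the test compound or placebo given orally once daily. Glucose AUEC was calculated over 1–5 h after OGTT. Change is from baseline on day −1. Patients were randomized 3:1 to active or placebo per dose group. Analysis was descriptive.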

`OC[C@H]1O[C@@H](c2ccc(Cl)c(Cc3ccc(O[C@H]4CCOC4)cc3)c2)[C@H](O)[C@@H](O)[C@@H]1O` [Empagliflozin] was tested, and the “Change from baseline in derived creatinine clearance, mean (SD)” value (“Change from baseline … (SD)” below) ([1]; 2.5 mg qd, 16 h) was −57.0 (59.4) mL/min 1.73 m^2, the “Change from baseline … (SD)” value ([1]; 2.5 mg qd, 166 h, n = 7) was 360 (620) mL/min 1.73 m^2 and the “Change from baseline … (SD)” value ([1]; 2.5 mg qd, 184 h) was −20.3 (59.2) mL/min 1.73 m^2. For the same compound, the “Change from baseline … (SD)” value ([1]; 10 mg qd, 16 h) was −28.7 (34.2) mL/min 1.73 m^2, the “Change from baseline … (SD)” value ([1]; 10 mg qd, 166 h) was 12.8 (54.7) mL/min 1.73 m^2 and the “Change from baseline … (SD)” value ([1]; 10 mg qd, 184 h) was −38.4 (36.4) mL/min 1.73 m^2. For the same compound, the “Change from baseline … (SD)” value ([1]; 25 mg qd, 16 h) was −89.2 (43.2) mL/min 1.73 m^2, the “Change from baseline … (SD)” value ([1]; 25 mg qd, 166 h) was −40.3 (61.7) mL/min 1.73 m^2 and the “Change from baseline … (SD)” value ([1]; 25 mg qd, 184 h) was −52.4 (45.5) mL/min 1.73 m^2. For the same compound, the “Change from baseline … (SD)” value ([1]; 100 mg qd, 16 h) was −21.0 (59.3) mL/min 1.73 m^2, the “Change from baseline … (SD)” value ([1]; 100 mg qd, 166 h) was −10.6 (58.0) mL/min 1.73 m^2 and the “Change from baseline … (SD)” value ([1]; 100 mg qd, 184 h) was −14.4 (55.3) mL/min 1.73 m^2. The “Mean (SD) glucose AUEC1–5, Day 9” value ([2]; 2.5 mg qd, after OGTT) was 713 (216) mg h/dL, the “Glucose AUEC1–5, change from baseline to day 9” value (from here on “Glucose AUEC1–5, change”) ([2]; 2.5 mg qd, after OGTT) was 23.1% and the “Glucose AUEC1–5, change” value ([2]; 10 mg qd, after OGTT) was 27.5%. For the same compound, the “Mean (SD) glucose AUEC1–5, Day 9” value ([2]; 10 mg qd, n = 8, after OGTT) was 655 (144) mg h/dL, the “Mean (SD) glucose AUEC1–5, Day 9” value ([2]; 25 mg qd, after OGTT) was 679 (109) mg h/dL and the “Glucose AUEC1–5, change” value ([2]; 25 mg qd, after OGTT) was 23.0%. For the same compound, the “Mean (SD) glucose AUEC1–5, Day 9” value ([2]; 100 mg qd, after OGTT) was 817 (126) mg h/dL and the “Glucose AUEC1–5, change” value ([2]; 100 mg qd, after OGTT) was 22.9%.
